The IC50 is the concentration that inhibits the measured activity by half. The inhibition is the drop in the measured response relative to a control, in per cent. The term Ki denotes the equilibrium dissociation constant of an inhibitor or competing ligand from its target. A higher Ki goes with weaker binding.

Among the data in ChEMBL document CHEMBL6134769, “Discovery of N-substituted-2-oxoindolin benzoylhydrazines as c-MET/SMO modulators in EGFRi-resistant non-small cell lung cancer” (RSC Med Chem, 2025) are IC50, inhibition and Ki values, retold here.

The structures appear in SMILES notation.

Test [1] can be described thus: Antiproliferative activity against human HCC827 Gefitinib-resistant (GR) cells assessed as reduction in cell viability measured after 72 hrs by MTS assay. Background: Tetrazolium dyes change colour on reduction, which living cells bring about.
Test [2] deals with T1, Tyrosine-protein kinase receptor TYRO3 (Homo sapiens) (UniProt Q06418).
T1 sequence (whole entry): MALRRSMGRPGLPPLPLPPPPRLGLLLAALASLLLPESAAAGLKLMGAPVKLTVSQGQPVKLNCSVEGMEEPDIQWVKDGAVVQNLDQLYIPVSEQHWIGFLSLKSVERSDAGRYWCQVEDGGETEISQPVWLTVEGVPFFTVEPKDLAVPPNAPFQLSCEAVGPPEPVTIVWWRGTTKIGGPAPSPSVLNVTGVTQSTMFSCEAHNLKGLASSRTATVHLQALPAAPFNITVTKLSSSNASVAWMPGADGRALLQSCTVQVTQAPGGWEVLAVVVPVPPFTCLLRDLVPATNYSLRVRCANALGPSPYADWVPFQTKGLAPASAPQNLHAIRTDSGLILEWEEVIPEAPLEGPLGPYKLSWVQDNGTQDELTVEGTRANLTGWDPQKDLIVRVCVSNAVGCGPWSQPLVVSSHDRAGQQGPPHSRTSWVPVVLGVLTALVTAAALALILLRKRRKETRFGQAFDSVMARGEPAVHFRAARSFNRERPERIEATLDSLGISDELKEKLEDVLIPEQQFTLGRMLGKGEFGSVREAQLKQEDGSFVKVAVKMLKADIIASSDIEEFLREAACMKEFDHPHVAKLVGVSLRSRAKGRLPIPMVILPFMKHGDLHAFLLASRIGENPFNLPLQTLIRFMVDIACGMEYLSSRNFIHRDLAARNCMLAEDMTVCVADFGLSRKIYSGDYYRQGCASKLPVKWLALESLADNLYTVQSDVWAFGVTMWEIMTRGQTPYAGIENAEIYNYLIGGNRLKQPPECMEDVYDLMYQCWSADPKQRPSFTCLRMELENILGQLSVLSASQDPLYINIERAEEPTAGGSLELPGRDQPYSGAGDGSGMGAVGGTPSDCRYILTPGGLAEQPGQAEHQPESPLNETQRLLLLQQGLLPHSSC
Nature of the test: Inhibition of human N-terminal GST-fused TYRO3 cytoplasmic domain (453 to 890 (end)residues) expressed in baculovirus expression system at 20 uM measured after 1 hr in presence of peptide substrate and ATP by off-chip mobility shift assay relative to control. In outline:
(§1)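 Off-chip mobility shift assay. Product and substrate peptides were separated; activity was taken as P/(P+S). Complete reaction was set as 0% inhibition and enzyme-free background as 100%. Run in triplicate, mean ± SD.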

A short description of test [3]: Inhibition of human full-length N-terminal GST-fused SRC (1 to 536 (end)residues) expressed in baculovirus expression system at 20 uM measured after 1 hr in presence of peptide substrate and ATP by off-chip mobility shift assay relative to control. An outline of the steps:
as §1

The target of test [4] is High affinity nerve growth factor receptor (Homo sapiens) (UniProt P04629). Nature of the test: Inhibition of human N-terminal GST-fused TRKA cytoplasmic domain (436 to 790 (end)residues) expressed in baculovirus expression system at 20 uM measured after 1 hr in presence of peptide substrate and ATP by off-chip mobility shift assay relative to control. An outline of the steps: as §1

In a further test the target is Protein smoothened (Homo sapiens, UniProt Q99835). Nature of the test: Displacement of [3H]-cyclopamine from SMO receptor (unknown origin) expressed in HEK293T cell membranes measured after 4 hrs by liquid scintillation spectrometry. Further details: species or system Cell membrane. An outline of the steps:
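Incubation of 15 μg HEK293T-WT SMO membranes (Kd 20 nM, Bmax 6.2 pmol/mg) with 25 nM [3H]-cyclopamine and varied compound, 4 h at RT, in 50 mM HEPES, 5 mM MgCl2, 0.02% BSA. Nonspecific binding was taken with 25 μM compound plus vismodegib. Bound ligand was separated on PEI-soaked GF/C filters, washed with ice-cold PBS/0.01% Triton X-100, and counted by scintillation; IC50 converted to Ki by Cheng–Prusoff.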
Background: In a radioligand displacement assay an active substance lowers the binding of a labelled ligand.

Test [5] is described as follows: Antiproliferative activity against human PC9-OR cells assessed as reduction in cell viability measured after 72 hrs by MTS assay.
Test [6] has as its target Angiopoietin-1 receptor (Homo sapiens) (UniProt Q02763). Nature of the test: Inhibition of human N-terminal GST-fused TIE2 cytoplasmic domain (771 to 1124 (end)residues) expressed in baculovirus expression system at 20 uM measured after 1 hr in presence of peptide substrate and ATP by off-chip mobility shift assay relative to control. In outline:
as §1

In test [7] the target is T2, Ephrin type-B receptor 4 (Homo sapiens) (UniProt P54760).
T2 sequence (whole entry): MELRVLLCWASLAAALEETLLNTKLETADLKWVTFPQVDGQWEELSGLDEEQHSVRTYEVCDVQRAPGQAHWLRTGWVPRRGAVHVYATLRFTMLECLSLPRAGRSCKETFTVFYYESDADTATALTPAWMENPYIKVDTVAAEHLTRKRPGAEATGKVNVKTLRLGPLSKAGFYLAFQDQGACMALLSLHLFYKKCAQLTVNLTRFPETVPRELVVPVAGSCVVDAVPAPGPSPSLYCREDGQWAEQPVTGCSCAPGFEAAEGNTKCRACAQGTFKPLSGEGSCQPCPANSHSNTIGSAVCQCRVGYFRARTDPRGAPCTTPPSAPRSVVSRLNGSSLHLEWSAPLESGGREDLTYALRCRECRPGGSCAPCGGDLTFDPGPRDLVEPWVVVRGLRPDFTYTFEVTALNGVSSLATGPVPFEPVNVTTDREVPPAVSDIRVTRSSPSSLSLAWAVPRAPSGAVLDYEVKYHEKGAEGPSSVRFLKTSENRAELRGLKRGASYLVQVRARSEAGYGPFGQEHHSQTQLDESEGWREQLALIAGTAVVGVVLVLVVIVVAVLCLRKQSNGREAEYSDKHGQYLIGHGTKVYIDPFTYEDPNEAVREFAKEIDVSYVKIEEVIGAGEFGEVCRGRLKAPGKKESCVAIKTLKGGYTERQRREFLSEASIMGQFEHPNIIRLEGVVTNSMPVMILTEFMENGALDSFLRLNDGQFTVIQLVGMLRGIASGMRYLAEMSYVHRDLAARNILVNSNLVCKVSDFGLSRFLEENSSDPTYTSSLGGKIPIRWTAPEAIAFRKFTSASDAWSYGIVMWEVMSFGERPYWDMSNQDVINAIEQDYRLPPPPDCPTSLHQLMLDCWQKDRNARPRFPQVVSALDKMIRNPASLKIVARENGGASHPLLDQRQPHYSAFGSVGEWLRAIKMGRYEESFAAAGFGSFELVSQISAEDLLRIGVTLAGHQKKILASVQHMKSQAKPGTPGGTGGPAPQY
Nature of the test: Inhibition of human N-terminal GST-fused EPHB4 cytoplasmic domain (577 to 987 (end)residues) expressed in baculovirus expression system at 20 uM measured after 1 hr in presence of peptide substrate and ATP by off-chip mobility shift assay relative to control. An outline of the steps: as §1

Angiopoietin-1 receptor (Homo sapiens), sequence (Q02763 whole entry, the tested form may be a part): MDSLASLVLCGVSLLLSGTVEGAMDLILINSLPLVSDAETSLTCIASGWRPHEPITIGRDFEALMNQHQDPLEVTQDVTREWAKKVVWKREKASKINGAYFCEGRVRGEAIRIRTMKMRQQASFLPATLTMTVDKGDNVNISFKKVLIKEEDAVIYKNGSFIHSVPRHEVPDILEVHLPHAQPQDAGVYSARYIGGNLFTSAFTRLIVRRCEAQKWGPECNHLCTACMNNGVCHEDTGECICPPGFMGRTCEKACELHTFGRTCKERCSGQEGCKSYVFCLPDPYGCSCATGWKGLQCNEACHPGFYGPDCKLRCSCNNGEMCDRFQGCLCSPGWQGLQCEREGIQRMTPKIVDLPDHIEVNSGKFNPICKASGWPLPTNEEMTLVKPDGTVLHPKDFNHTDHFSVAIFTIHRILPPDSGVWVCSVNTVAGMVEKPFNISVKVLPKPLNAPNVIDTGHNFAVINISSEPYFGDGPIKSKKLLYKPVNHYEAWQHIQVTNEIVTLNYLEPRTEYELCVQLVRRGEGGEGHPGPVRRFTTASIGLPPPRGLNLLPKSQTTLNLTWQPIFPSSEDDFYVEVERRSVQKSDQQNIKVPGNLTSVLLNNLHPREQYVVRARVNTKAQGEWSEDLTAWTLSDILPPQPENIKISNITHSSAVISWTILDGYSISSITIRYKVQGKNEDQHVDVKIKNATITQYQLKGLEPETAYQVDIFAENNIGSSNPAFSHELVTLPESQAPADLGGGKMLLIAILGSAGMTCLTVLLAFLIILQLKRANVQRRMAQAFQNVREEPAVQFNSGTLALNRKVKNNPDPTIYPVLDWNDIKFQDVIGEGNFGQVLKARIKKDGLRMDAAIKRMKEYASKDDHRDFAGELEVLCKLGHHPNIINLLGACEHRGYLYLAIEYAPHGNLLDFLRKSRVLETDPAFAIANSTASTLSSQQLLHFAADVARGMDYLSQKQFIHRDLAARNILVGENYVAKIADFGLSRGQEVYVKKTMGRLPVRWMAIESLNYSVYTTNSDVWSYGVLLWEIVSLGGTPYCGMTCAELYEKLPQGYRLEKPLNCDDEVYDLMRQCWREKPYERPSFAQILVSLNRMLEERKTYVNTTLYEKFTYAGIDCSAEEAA
Protein smoothened, sequence (Q99835 whole entry): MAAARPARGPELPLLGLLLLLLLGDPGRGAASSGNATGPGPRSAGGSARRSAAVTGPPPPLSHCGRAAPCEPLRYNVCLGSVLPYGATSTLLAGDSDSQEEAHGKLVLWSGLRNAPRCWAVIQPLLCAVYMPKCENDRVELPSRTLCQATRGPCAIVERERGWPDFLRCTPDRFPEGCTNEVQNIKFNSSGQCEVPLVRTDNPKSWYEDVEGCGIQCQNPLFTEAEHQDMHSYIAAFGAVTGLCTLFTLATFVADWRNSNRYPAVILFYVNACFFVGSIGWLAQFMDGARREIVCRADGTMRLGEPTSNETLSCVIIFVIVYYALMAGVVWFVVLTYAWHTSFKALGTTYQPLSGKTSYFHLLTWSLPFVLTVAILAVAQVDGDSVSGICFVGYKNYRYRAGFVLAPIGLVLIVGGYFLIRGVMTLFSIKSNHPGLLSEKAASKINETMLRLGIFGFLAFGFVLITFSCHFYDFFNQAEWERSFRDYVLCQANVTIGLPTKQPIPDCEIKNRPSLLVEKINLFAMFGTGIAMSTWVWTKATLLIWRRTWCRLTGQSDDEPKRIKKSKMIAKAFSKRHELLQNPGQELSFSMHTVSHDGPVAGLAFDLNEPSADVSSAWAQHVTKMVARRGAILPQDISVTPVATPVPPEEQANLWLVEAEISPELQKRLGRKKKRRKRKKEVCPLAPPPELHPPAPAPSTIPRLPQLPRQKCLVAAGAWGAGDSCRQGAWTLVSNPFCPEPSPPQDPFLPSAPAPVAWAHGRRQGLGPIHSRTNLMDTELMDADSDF
High affinity nerve growth factor receptor (Homo sapiens), sequence (P04629 33-796 limits assumed): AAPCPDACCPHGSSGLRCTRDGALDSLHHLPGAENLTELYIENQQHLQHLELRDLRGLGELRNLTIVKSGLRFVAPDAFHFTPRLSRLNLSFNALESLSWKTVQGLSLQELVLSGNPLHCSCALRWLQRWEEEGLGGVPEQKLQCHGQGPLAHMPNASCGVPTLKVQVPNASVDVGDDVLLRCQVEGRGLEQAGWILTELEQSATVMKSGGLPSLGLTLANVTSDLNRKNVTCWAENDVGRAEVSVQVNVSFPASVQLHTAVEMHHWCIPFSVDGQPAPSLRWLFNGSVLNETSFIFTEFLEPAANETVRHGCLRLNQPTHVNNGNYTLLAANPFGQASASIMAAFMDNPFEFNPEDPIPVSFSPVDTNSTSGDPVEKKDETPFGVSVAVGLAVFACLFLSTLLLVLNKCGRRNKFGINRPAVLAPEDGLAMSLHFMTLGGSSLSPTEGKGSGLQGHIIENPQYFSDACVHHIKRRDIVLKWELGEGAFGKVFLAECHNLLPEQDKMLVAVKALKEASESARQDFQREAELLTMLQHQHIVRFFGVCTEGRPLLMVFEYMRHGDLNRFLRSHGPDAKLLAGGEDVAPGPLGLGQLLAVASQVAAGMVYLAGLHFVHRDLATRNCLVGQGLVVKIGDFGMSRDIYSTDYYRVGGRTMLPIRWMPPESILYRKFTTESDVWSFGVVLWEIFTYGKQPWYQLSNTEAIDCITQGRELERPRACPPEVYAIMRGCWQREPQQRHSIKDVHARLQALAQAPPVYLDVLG

Regarding `O=C(CN1C(=O)/C(=N\NC(=O)c2cc(Br)ccc2O)c2c(Br)cccc21)Nc1ccc([N+](=O)[O-])cc1`, the IC50 in test [1] was 3520 nM; in test [5], 4050 nM. Besides, the inhibition in test [2] was determined as 46.4%; in test [3], 50.7%; in test [4] it was 65.9%; in test [6], 89.5%; in test [7] it was 70.8%. Besides, the inhibitory constant (Ki) on Protein smoothened was 9 nM.
For the molecule `Cc1ccc(NC(=O)CN2C(=O)/C(=N\NC(=O)c3cc(Br)ccc3O)c3ccc(Cl)cc32)cc1`, the 50% inhibitory concentration (IC50) was 5160 nM in test [1] and 2270 nM in test [5]. The inhibition in test [2] was determined as 51.3%; in test [3] it was 64.3%; in test [4], 66.9%; in test [6], 76.7%; in test [7], 63%. For the same molecule, on Protein smoothened, the affinity, expressed as Ki, was 28 nM.
On to `Cc1ccc(NC(=O)CN2C(=O)/C(=N\NC(=O)c3cc(Br)ccc3O)c3ccc(Br)cc32)cc1`, for which the half-inhibitory concentration (IC50) came out at 4340 nM in test [1] and 2080 nM in test [5]. Also, the inhibition in test [2] amounted to 39.3%; in test [3] it was 56.5%; in test [4] it was 64.3%; in test [6], 76.7%; in test [7], 62.5%. The inhibitory constant (Ki) at Protein smoothened turned out to be 11 nM.
As for `Cc1ccc(NC(=O)CN2C(=O)/C(=N\NC(=O)c3cc(Br)ccc3O)c3ccccc32)cc1`, the half-inhibitory concentration (IC50) stood at 10700 nM in test [1] and 9510 nM in test [5]. Besides, the inhibition was found to be 48.5% in test [2]; 49.3% in test [3]; 80% in test [4]; 93.1% in test [6]; 93.3% in test [7]. Also, the affinity at Protein smoothened corresponds to a Ki of 185 nM.
